Test results from ChEMBL document CHEMBL4014314, “Rational Design of Bisubstrate-Type Analogues as Inhibitors of DNA Methyltransferases in Cancer Cells” (J Med Chem, 2017).

How the values were obtained:
[1] = target: T1, DNA (cytosine-5)-methyltransferase 1 (Homo sapiens, UniProt P26358); experiment: Inhibition of full length His-tagged human DNMT1 using SAM/[methyl-3H]SAM assessed as reduction of methylation in biotinylated hemimethylated DNA duplex at 100 uM after 1 hr by scintillation counting method relative to control
T1 sequence (P26358 whole entry, the tested form may be a part): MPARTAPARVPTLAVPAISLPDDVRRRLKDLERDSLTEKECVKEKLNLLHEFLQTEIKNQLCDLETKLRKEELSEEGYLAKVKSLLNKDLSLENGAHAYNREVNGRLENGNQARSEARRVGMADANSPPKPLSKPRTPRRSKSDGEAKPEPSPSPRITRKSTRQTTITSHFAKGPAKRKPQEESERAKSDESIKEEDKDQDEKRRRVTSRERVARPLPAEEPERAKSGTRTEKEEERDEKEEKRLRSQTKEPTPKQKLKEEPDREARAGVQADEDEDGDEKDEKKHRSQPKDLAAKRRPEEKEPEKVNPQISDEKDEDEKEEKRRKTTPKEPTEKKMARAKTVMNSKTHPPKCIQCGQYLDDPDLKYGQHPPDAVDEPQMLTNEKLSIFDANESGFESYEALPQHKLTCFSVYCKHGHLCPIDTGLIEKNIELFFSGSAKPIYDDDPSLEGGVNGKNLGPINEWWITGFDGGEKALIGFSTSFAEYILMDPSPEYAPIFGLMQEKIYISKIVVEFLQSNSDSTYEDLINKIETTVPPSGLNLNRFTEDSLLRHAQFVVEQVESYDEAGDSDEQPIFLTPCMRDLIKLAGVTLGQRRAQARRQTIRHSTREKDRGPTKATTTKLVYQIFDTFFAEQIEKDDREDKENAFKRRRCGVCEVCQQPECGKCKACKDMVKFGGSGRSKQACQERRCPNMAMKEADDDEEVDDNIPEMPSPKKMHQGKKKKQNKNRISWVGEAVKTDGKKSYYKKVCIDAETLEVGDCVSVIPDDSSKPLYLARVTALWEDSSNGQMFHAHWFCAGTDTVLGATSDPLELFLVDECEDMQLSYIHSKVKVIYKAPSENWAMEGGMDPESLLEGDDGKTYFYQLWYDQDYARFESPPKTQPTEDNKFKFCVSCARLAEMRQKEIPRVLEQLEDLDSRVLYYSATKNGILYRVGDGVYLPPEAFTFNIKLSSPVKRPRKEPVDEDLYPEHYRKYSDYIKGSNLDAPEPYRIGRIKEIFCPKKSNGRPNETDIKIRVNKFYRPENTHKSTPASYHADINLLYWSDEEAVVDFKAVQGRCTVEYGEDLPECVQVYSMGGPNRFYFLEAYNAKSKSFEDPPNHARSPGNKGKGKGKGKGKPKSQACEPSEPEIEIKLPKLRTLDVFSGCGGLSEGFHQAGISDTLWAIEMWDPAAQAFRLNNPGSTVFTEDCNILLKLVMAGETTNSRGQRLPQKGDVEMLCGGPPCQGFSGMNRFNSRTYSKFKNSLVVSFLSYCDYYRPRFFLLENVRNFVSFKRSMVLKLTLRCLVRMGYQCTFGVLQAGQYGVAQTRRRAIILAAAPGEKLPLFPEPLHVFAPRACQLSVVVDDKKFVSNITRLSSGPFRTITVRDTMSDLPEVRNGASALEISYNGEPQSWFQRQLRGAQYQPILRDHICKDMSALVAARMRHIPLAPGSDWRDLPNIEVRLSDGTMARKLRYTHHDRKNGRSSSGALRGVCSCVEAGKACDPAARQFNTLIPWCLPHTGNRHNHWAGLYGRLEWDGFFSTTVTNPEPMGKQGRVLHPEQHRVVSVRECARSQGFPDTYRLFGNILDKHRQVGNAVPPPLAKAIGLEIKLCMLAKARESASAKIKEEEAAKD

[2] = target: T2, DNA (cytosine-5)-methyltransferase 3A (Homo sapiens, UniProt Q9Y6K1); experiment: Inhibition of human DNMT3A catalytic domain using AdoMet assessed as reduction of methylation in 5'-biotin/3' 6-carboxyfluorescein labeled DNA duplex at CpG site at 10 uM after 1 hr by fluorescence assay relative to control
T2 sequence (Q9Y6K1 whole entry, looked up, the tested form may be a part): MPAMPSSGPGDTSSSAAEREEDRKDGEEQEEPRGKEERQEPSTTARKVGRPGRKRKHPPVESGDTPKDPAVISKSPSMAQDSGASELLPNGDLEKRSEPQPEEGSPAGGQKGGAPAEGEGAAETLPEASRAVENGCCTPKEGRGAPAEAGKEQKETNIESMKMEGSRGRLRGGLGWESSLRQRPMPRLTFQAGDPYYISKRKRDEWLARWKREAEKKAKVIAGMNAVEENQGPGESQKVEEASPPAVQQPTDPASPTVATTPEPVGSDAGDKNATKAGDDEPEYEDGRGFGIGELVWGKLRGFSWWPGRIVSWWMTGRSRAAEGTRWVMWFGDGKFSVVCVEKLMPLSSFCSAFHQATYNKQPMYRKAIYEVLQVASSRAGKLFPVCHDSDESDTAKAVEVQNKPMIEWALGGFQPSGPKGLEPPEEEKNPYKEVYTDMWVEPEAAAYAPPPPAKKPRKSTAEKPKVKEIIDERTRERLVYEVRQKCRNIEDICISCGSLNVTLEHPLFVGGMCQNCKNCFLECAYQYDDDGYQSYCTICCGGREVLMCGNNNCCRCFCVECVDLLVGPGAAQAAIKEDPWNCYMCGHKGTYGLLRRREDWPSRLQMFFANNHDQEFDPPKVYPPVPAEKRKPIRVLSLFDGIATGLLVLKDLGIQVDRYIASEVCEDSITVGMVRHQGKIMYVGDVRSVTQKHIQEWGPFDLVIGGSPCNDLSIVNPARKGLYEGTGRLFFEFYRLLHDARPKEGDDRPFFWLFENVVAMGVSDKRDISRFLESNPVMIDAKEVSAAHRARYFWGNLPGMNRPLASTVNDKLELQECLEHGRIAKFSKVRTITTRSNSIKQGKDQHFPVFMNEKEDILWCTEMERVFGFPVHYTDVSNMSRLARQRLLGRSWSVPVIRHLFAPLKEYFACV

[3] = target: T2, DNA (cytosine-5)-methyltransferase 3A; experiment: Inhibition of human DNMT3A catalytic domain using AdoMet assessed as reduction of methylation in 5'-biotin/3' 6-carboxyfluorescein labeled DNA duplex at CpG site at 32 uM after 1 hr by fluorescence assay relative to control
[4] = target: T2, DNA (cytosine-5)-methyltransferase 3A; experiment: Inhibition of human DNMT3A catalytic domain using AdoMet assessed as reduction of methylation in 5'-biotin/3' 6-carboxyfluorescein labeled DNA duplex at CpG site after 1 hr by fluorescence assay
Outline: (§1)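 Human full-length DNMT1 and catalytic DNMT3A tested for methylation of a DNA duplex; the paper gives assay details elsewhere. EC50 from a sigmoid dose-response fit with variable Hill slope; reported as median with SE from at least two independent experiments for DNMT1 and three for DNMT3A; DNMT3A curves run in technical duplicates.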

[5] = target: T1, DNA (cytosine-5)-methyltransferase 1; experiment: Inhibition of full length His-tagged human DNMT1 using SAM/[methyl-3H]SAM assessed as reduction of methylation in biotinylated hemimethylated DNA duplex at 32 uM after 1 hr by scintillation counting method relative to control
[6] = target: T1, DNA (cytosine-5)-methyltransferase 1; experiment: Inhibition of full length His-tagged human DNMT1 using SAM/[methyl-3H]SAM assessed as reduction of methylation in biotinylated hemimethylated DNA duplex after 1 hr by scintillation counting method; outline: as §1

Row | SMILES | inhibition [1] | inhibition [2] | inhibition [3] | EC50 [4] | inhibition [5] | EC50 [6]
1 | Clc1cccc(CCNc2ncnc3cc(OCC4CCN(CCNc5ccnc6ccccc56)CC4)ccc23)c1 | 97% | 84% | 98% | 1 µM | 0% | –
2 | O=[N+]([O-])c1ccc(CCNc2ncnc3cc(OCC4CCN(CCNc5ccnc6ccccc56)CC4)ccc23)cc1 | 72% | 54% | 74% | – | 0% | –
3 | c1ccc(CCCNc2ncnc3cc(OCC4CCN(CCNc5ccc6ccccc6c5)CC4)ccc23)cc1 | 0% | 0% | 0% | – | 0% | –
4 | Oc1cc2nccc(NCCN3CCC(COc4ccc5c(NCCCc6ccccc6)ncnc5c4)CC3)c2cc1O | 81% | 66% | 93% | – | 36% | –
5 | COc1ccc2c(NCCN3CCC(COc4ccc5c(NCCCc6ccccc6)ncnc5c4)CC3)ccnc2c1 | 90% | 70% | 80% | – | 35% | –
6 | c1ccc(CCCNc2ncnc3cc(OCCN4CCN(CCNc5ccnc6ccccc56)CC4)ccc23)cc1 | 83% | 37% | 67% | – | 0% | –
7 | c1ccc2c(CCCNc3ncnc4cc(OCC5CCN(CCNc6ccnc7ccccc67)CC5)ccc34)cccc2c1 | 100% | 96% | 60% | 1.9 µM | 100% | 16 µM
8 | NS(=O)(=O)c1ccc(CCNc2ncnc3cc(OCC4CCN(CCNc5ccnc6ccccc56)CC4)ccc23)cc1 | 100% | 0% | 93% | – | 59% | –
9 | Cc1cc(NCCN2CCC(COc3ccc4c(NCCCc5ccccc5)ncnc4c3)CC2)c2ccccc2n1 | 100% | 89% | 100% | 2.1 µM | 83% | 24 µM
10 | O=c1c2ccc(OCC3CCN(CCNc4ccnc5ccccc45)CC3)cc2ncn1CCCc1ccccc1 | 90% | 65% | 99% | – | 0% | –
11 | COc1cc2nccc(NCCN3CCC(COc4ccc5c(NCCCc6ccccc6)ncnc5c4)CC3)c2cc1OC | 81% | 95% | 95% | 1.4 µM | 57% | 30 µM
12 | CN(CCN1CCC(COc2ccc3c(NCCCc4ccccc4)ncnc3c2)CC1)c1ccnc2ccccc12 | 57% | 53% | 66% | – | 10% | –
13 | CC(C)c1ccc(CCNc2ncnc3cc(OCC4CCN(CCNc5ccnc6ccccc56)CC4)ccc23)cc1 | 8% | 53% | 83% | – | 0% | –
14 | Cn1ccc2cc(NCCN3CCC(COc4ccc5c(NCCCc6ccccc6)ncnc5c4)CC3)ccc21 | 50% | 74% | 90% | – | 21% | –
15 | Fc1ccc2nccc(NCCN3CCC(COc4ccc5c(NCCCc6ccccc6)ncnc5c4)CC3)c2c1 | 79% | 0% | 82% | – | 0% | –
16 | FC(F)(F)c1cc(NCCN2CCC(COc3ccc4c(NCCCc5ccccc5)ncnc4c3)CC2)c2ccccc2n1 | 13% | 0% | 0% | – | 0% | –
17 | c1ccc(CCCNc2ncnc3cc(OCC4CCN(c5ccnc6ccccc56)CC4)ccc23)cc1 | 6% | 0% | 0% | – | 0% | –
18 | c1ccc(CCCNc2ncnc3cc(OCC4CCN(CCNc5ccncc5)CC4)ccc23)cc1 | 34% | 47% | 72% | – | – | –
19 | c1ccc(CCCNc2ncnc3cc(OCC4CCN(CCNc5cncc6ccccc56)CC4)ccc23)cc1 | 0% | 35% | 49% | – | 0% | –
20 | Cc1cc(NCCN2CCC(COc3ccc4c(NCCCc5ccccc5)ncnc4c3)CC2)c2cccc(C)c2n1 | 99% | 81% | 82% | – | 33% | –
21 | c1ccc(NCCNc2ncnc3cc(OCC4CCN(CCNc5ccnc6ccccc56)CC4)ccc23)cc1 | 93% | 76% | 95% | 6.8 µM | 61% | 73 µM
22 | COCn1ccc(NCCN2CCC(COc3ccc4c(NCCCc5ccccc5)ncnc4c3)CC2)nc1=O | 11% | 10% | 44% | – | 0% | –
23 | Clc1ccc2c(NCCN3CCC(COc4ccc5c(NCCCc6ccccc6)ncnc5c4)CC3)ccnc2c1 | 79% | 70% | 62% | – | 33% | –

Row | SMILES | inhibition [1] | inhibition [2] | inhibition [3] | EC50 [4] | inhibition [5] | EC50 [6]
24 | Nc1ncnc2cc(OCC3CCN(CCNc4ccnc5ccccc45)CC3)ccc12 | 99% | 16% | 68% | – | 0% | –
25 | Clc1ccccc1CCNc1ncnc2cc(OCC3CCN(CCNc4ccnc5ccccc45)CC3)ccc12 | 97% | 10% | 100% | – | 42% | –
26 | Clc1ccc(CCNc2ncnc3cc(OCC4CCN(CCNc5ccnc6ccccc56)CC4)ccc23)cc1 | 97% | 88% | 100% | 1.2 µM | 75% | 26 µM
27 | c1ccc(CCCNc2ncnc3cc(OCC4CCN(CCNc5cnc6ccccc6c5)CC4)ccc23)cc1 | 12% | 38% | 45% | – | 0% | –
28 | Cc1cc(Nc2ccc(NC(=O)c3ccc(Nc4ccnc5ccccc45)cc3)cc2)nc(N)n1 | – | 70% | 72% | – | – | –
29 | Nc1ccc(NCCN2CCC(COc3ccc4c(NCCCc5ccccc5)ncnc4c3)CC2)cc1 | 0% | 37% | 65% | – | 0% | –
30 | Nc1ccc(CCNc2ncnc3cc(OCC4CCN(CCNc5ccnc6ccccc56)CC4)ccc23)cc1 | 97% | 68% | 96% | – | 59% | –
31 | Oc1ccc2c(NCCN3CCC(COc4ccc5c(NCCCc6ccccc6)ncnc5c4)CC3)ccnc2c1 | 59% | 74% | 72% | – | 0% | –
32 | CCCNc1ncnc2cc(OCC3CCN(CCNc4ccnc5ccccc45)CC3)ccc12 | 95% | 28% | 69% | – | 0% | –
33 | Cc1cc(NCCN2CCC(COc3ccc4c(NCCCc5ccccc5)ncnc4c3)CC2)ccn1 | 55% | 26% | 58% | – | 13% | –
34 | c1ccc(CCCNc2ncnc3cc(OCC4CCN(CCNc5cccc6cnccc56)CC4)ccc23)cc1 | 0% | 0% | 0% | – | 0% | –
35 | CN(C)c1ccc(NCCN2CCC(COc3ccc4c(NCCCc5ccccc5)ncnc4c3)CC2)c2ccccc12 | 15% | 66% | 77% | – | 8% | –
36 | c1ccc(CN2CCC(Nc3ncnc4cc(OCC5CCN(CCNc6ccnc7ccccc67)CC5)ccc34)CC2)cc1 | 81% | 72% | 93% | – | 65% | –
37 | COCn1ccc(NCCNCCCOc2ccc3c(NCCCc4ccccc4)ncnc3c2)nc1=O | 0% | 0% | 0% | – | 0% | –
38 | c1ccc(CCCNc2ncnc3cc(OCCCNCCNc4ccnc5ccccc45)ccc23)cc1 | 90% | 59% | 85% | – | 0% | –
39 | COc1ccc(CCNc2ncnc3cc(OCC4CCN(CCNc5ccnc6ccccc56)CC4)ccc23)cc1 | 100% | 82% | 100% | 3.4 µM | 82% | 27 µM
40 | c1ccc(CCCNc2ncnc3cc(OCC4CCN(CCNc5cccc6ncccc56)CC4)ccc23)cc1 | 0% | 50% | 60% | – | 0% | –
41 | c1ccc(CCCNc2ncnc3cc(OCC4CCN(CCNc5ccc6ncccc6c5)CC4)ccc23)cc1 | 16% | 47% | 60% | – | 0% | –
42 | FC(F)(F)c1ccc2c(NCCN3CCC(COc4ccc5c(NCCCc6ccccc6)ncnc5c4)CC3)ccnc2c1 | 48% | 0% | 0% | – | 0% | –
43 | c1ccc(CNc2ncnc3cc(OCC4CCN(CCNc5ccnc6ccccc56)CC4)ccc23)cc1 | 26% | 43% | 81% | – | 22% | –
44 | c1ccc(CN2CCN(CCNc3ncnc4cc(OCC5CCN(CCNc6ccnc7ccccc67)CC5)ccc34)CC2)cc1 | 71% | 62% | 88% | – | 0% | –
45 | c1ccc(CCNc2ncnc3cc(OCC4CCN(CCNc5ccnc6ccccc56)CC4)ccc23)cc1 | 98% | 80% | 99% | 4.9 µM | 38% | 32 µM
